From ChEMBL document CHEMBL1126569, “Nucleosides and nucleotides. 123. Synthesis of 1-(2-deoxy-2-isocyano-beta-D-arabinofuranosyl)cytosine and related nucleosides as potential antitumor agents” (J Med Chem, 1993)

Columns and labels:
[1] = system: Lewis lung carcinoma cell line; assay: Tested in vitro for cytotoxicity against LLC Lewis lung carcinoma cell line; type: functional, cell-based; conditions: Mus musculus
In short: (§1)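 Cells were grown in RPMI 1640 with 10% FCS, and the L1210 medium also had 2-mercaptoethanol added. Compound was dissolved in Ca/Mg-free Dulbecco's PBS or saline, diluted in culture medium and applied for 72 h in a CO2 incubator. Cells were fixed in 0.1% glutaraldehyde and stained with 0.01% crystal violet. Dye was extracted in 50% EtOH–25 mM NaH2PO4 and OD read. IC50 is the concentration giving 50% reduction of optical density.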

L1210 [2] = assay: Tested in vitro for cytotoxicity against leukemia L1210 cell line in mouse; type: functional, cell-based; in short: as §1
KB [3] = assay: Tested in vitro for cytotoxicity against KB human oral epidermoid carcinoma cell line; type: functional, cell-based; in short: as §1
Mus musculus [4] = assay: In vivo percent inhibition of Lewis Lung Carcinoma cell line in mice at 100 mg/Kg per day (p<0.001) compared with ara-C; type: functional
In short: (§2)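 A 2-mm cube of LLC was implanted s.c. in the backs of 9-week-old male BDF1 mice on day 0, with 7 mice per dose group. Drug in saline was given i.p. once daily on days 1–5 at 0.1 mL/10 g body weight. Tumor weight was measured on day 17. Percent inhibition compares the mean tumor weight of treated mice with vehicle-only controls.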

Mus musculus [5] = assay: In vivo percent inhibition of Lewis Lung Carcinoma cell line in mice at 200 mg/Kg per day (p<0.001) compared with ara-C; type: functional; in short: as §2
Mus musculus [6] = assay: Tested for in vivo antitumor activity against Lewis Lung Carcinoma cell line in mice and tumor weight change at 200 mg/Kg per day; type: functional; in short: as §2
Mus musculus [7] = assay: Tested in vivo for antitumor activity against Lewis Lung Carcinoma cell line in mice and tumor weight change at 100 mg/Kg per day; type: functional; in short: as §2
Mus musculus [8] = assay: Mean body weight change on 17th day at a dose of 100 mg/kg/day; type: functional
In short: (§3)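 LLC fragments were implanted s.c. into male BDF1 mice aged 9 weeks on day 0, with seven animals per dose. Drug dissolved in saline was given intraperitoneally once a day for 5 days, days 1–5. Mean body weight change was recorded on day 5 and on day 17 and compared with saline-vehicle controls.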

Mus musculus [9] = assay: Mean body weight change on 17th day at a dose of 200 mg/kg/day; type: functional; in short: as §3
Mus musculus [10] = assay: Mean body weight change on 5th day at a dose of 200 mg/kg/day; type: functional; in short: as §3
Mus musculus [11] = assay: Mean body weight change on 5th day at a dose of 100 mg/kg/day; type: functional; in short: as §3
[12] = system: KATO III stomach cancer cell line; assay: Tested in vitro for cytotoxicity against KATO III human stomach adenocarcinoma cell line; type: functional, cell-based; in short: as §1
KB [13] = assay: tested in vitro for cytotoxicity against KB human oral epidermoid carcinoma cell line; type: functional, cell-based; in short: as §1
[14] = system: KATO III stomach cancer cell line; assay: tested for in vitro cytotoxicity against KATO III human stomach adenocarcinoma cell line; type: functional, cell-based; in short: as §1
[15] = system: Lewis lung carcinoma cell line; assay: tested for in vitro cytotoxicity against LLC Lewis lung carcinoma cell line; type: functional, cell-based; conditions: Mus musculus; in short: as §1
L1210 [16] = assay: tested in vitro for cytotoxicity against L1210 leukemia cell line in mouse; type: functional, cell-based; in short: as §1
[17] = system: KATO III stomach cancer cell line; assay: Tested for in vitro cytotoxicity against KATO III human stomach adenocarcinoma cell line; type: functional, cell-based; in short: as §1
L1210 [18] = assay: Tested in vitro for cytotoxicity against L1210 leukemia cell line in mouse
[19] = system: Lewis lung carcinoma cell line; assay: Tested for in vitro cytotoxicity against LLC Lewis lung carcinoma cell line; type: functional, cell-based; conditions: Mus musculus; in short: as §1
KB [20] = assay: Tested for in vitro cytotoxicity against KB human oral epidermoid carcinoma cell line; type: functional, cell-based; in short: as §1
Mus musculus [21] = assay: In vivo percent inhibition of Lewis Lung Carcinoma cell line in mice at 100 mg/Kg per day (p<0.001) compared with NCDAC; type: functional; in short: as §2
Mus musculus [22] = assay: In vivo percent inhibition of Lewis Lung Carcinoma cell line in mice drug at 200 mg/Kg per day (p<0.001) compared with NCDAC; type: functional; in short: as §2
Mus musculus [23] = assay: Tested for in vivo antitumor activity against Lewis Lung Carcinoma cell line in mice and tumor weight change at 100 mg/Kg per day; type: functional; in short: as §2

[C-]#[N+][C@@H]1[C@H](n2ccc(N)nc2=O)OC(CO)[C@@H]1O (stereo partly drawn)
IC50 [1]: 4.9 µM
IC50 (L1210 [2]): 12.6 µM
IC50 (KB [3]): 7.9 µM
Inhibition ratio (Mus musculus [4]): 61%
Inhibition ratio (Mus musculus [5]): 60.6%
Tumor weight (Mus musculus [6]): 1.09 g
Tumor weight (Mus musculus [7]): 1.08 g
Weight change (Mus musculus [8]): 2
Weight change (Mus musculus [9]): 2.1
Weight change (Mus musculus [10]): 0.2
Weight change (Mus musculus [11]): 0.4
IC50 [12]: 90 µM

[C-]#[N+][C@@H]1[C@H](n2ccc(=O)[nH]c2=O)OC(CO)[C@@H]1O (stereo partly drawn)
IC50 (KB [13]): 36.8 µM
IC50 [14]: > 100 µM
IC50 [15]: > 100 µM
IC50 (L1210 [16]): 34 µM

Nc1ccn([C@@H]2O[C@H](CO)[C@@H](O)[C@@H]2O)c(=O)n1 [CYTARABINE]
IC50 [17]: 0.3 µM
IC50 (L1210 [18]): 0.12 µM
IC50 [19]: 5.6 µM
IC50 (KB [20]): 0.64 µM
Inhibition ratio (Mus musculus [21]): 83%
Inhibition ratio (Mus musculus [22]): 87.7%
Tumor weight (Mus musculus [6]): 0.34 g
Tumor weight (Mus musculus [23]): 0.47 g
Weight change (Mus musculus [8]): 0.8
Weight change (Mus musculus [9]): 0.7
Weight change (Mus musculus [10]): -0.1
Weight change (Mus musculus [11]): -0.4
